These results are taken from ChEMBL document CHEMBL1817582, “Optimization of the in vitro cardiac safety of hydroxamate-based histone deacetylase inhibitors” (J Med Chem, 2011).

The nature of data set [1]: Dissociation constant, pKa of the compound. It counts as physicochemical.
A short description of data set [2]: Half life in Sprague-Dawley rat at 5 mg/kg, iv. The arrangement: dose 5 mg/kg, route intravenous. It counts as ADME, organism-based. The conditions noted are these: in vivo. In outline: (§1)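 Pharmacokinetics in naive Sprague-Dawley rats and in HCT116 tumor-bearing nude mice after single iv or oral dosing. Parameters reported as means: AUC, clearance, Vss, half-life, Cmax and oral bioavailability (F%).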

Data set [3] can be described thus: Oral bioavailability in nude mouse xenografted with human HCT116 cells at 20 mg/kg. It counts as ADME, organism-based, HCT-116. The conditions noted are these: in vivo. A digest of the protocol: as §1
The nature of data set [4]: Cmax in Sprague-Dawley rat at 10 mg/kg, po. It counts as ADME, organism-based. The arrangement: dose 10 mg/kg, route oral. The conditions noted are these: in vivo. A digest of the protocol:
as §1

Data set [5] in a line: Cmax in nude mouse xenografted with human HCT116 cells at 20 mg/kg, po. Format: ADME, organism-based, HCT-116. The arrangement: dose 20 mg/kg, route oral. The conditions noted are these: in vivo. In outline: as §1
A short description of data set [6]: Volume of distribution at steady state in nude mouse xenografted with human HCT116 cells at 5 mg/kg, iv. The conditions noted are these: in vivo, read-out: Vdss. Format: ADME, organism-based, HCT-116. The arrangement: dose 5 mg/kg, route intravenous. A digest of the protocol: as §1
A short description of data set [7]: Metabolic stability in plasma of nude mouse xenografted with human HCT116 cells assessed as compound remaining after 3 hrs. Format: ADME, cell-free, HCT-116. The conditions noted are these: read-out: Stability. A digest of the protocol: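 Compound incubated in mouse plasma for three hours; percentage of compound remaining measured.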
Data set [8] can be described thus: Clearance in nude mouse xenografted with human HCT116 cells at 5 mg/kg, iv. Format: ADME, organism-based, HCT-116. The arrangement: dose 5 mg/kg, route intravenous. Conditions: in vivo. In outline: as §1
In data set [9] the test system is Rattus norvegicus. The data set is described as follows: AUC in Sprague-Dawley rat at 5 mg/kg, iv. The arrangement: dose 5 mg/kg, route intravenous. The conditions noted are these: in vivo. It counts as ADME, organism-based, Plasma. In outline:
as §1

Data set [10] deals with Rattus norvegicus. Description: Oral bioavailability in Sprague-Dawley rat at 10 mg/kg. Format: ADME, organism-based. The conditions noted are these: in vivo. In outline: as §1
A short description of data set [11]: Half life in nude mouse xenografted with human HCT116 cells at 5 mg/kg, iv. Format: ADME, organism-based, HCT-116. The arrangement: dose 5 mg/kg, route intravenous. Conditions: in vivo. A digest of the protocol: as §1
Data set [12] in a line: AUC in nude mouse xenografted with human HCT116 cells at 20 mg/kg, po. Format: ADME, organism-based, HCT-116. The arrangement: dose 20 mg/kg, route oral. The conditions noted are these: in vivo. In outline:
as §1

Data set [13] can be described thus: AUC in nude mouse xenografted with human HCT116 cells at 5 mg/kg, iv. Format: ADME, organism-based, HCT-116. The arrangement: dose 5 mg/kg, route intravenous. The conditions noted are these: in vivo. In outline:
as §1

Data set [14] is described as follows: Volume of distribution at steady state in Sprague-Dawley rat at 5 mg/kg, iv. Conditions: in vivo, read-out: Vdss. Format: ADME, organism-based. The arrangement: dose 5 mg/kg, route intravenous. A digest of the protocol:
as §1

Data set [15] relates to Rattus norvegicus. Description: AUC in Sprague-Dawley rat at 10 mg/kg, po. Conditions: in vivo. The arrangement: dose 10 mg/kg, route oral. It counts as ADME, organism-based, Plasma. In outline: as §1
A short description of data set [16]: Clearance in Sprague-Dawley rat at 5 mg/kg, iv. Format: ADME, organism-based. The arrangement: dose 5 mg/kg, route intravenous. The conditions noted are these: in vivo. In outline: as §1
The nature of data set [17]: Volume of distribution at steady state in Sprague-Dawley rat at 2 mg/kg, iv. Conditions: in vivo, read-out: Vdss. Format: ADME, organism-based. The arrangement: dose 2 mg/kg, route intravenous. In outline: as §1
Data set [18] is described as follows: AUC in Sprague-Dawley rat at 2 mg/kg, iv. Format: ADME, organism-based. The arrangement: dose 2 mg/kg, route intravenous. Conditions: plasma. In outline:
as §1

Data set [19] can be described thus: Solubility of compound at pH 6.8. The conditions noted are these: buffer. It counts as physicochemical.
The nature of data set [20]: Half life in Sprague-Dawley rat at 2 mg/kg, iv. Format: ADME, organism-based. The arrangement: dose 2 mg/kg, route intravenous. Conditions: in vivo. In outline: as §1
The nature of data set [21]: Clearance in Sprague-Dawley rat at 2 mg/kg, iv. It counts as ADME, organism-based. Conditions: in vivo. The arrangement: dose 2 mg/kg, route intravenous. A digest of the protocol:
as §1

The next data set deals with Homo sapiens. The data set is described as follows: Plasma concentration in human at 800 mg, po administered as single dose. The conditions noted are these: in vivo.
The subject of another data set is Canis familiaris. Description: Plasma concentration in dog at 150 mg/kg, po administered as single dose. It counts as ADME, organism-based, Canis lupus familiaris. The arrangement: dose 150 mg/kg, route oral. Conditions: in vivo.

In [1], `Cc1[nH]c2ccccc2c1CCN(Cc1ccc(/C=C/C(=O)NO)cc1)CC(F)F` yielded a pKa of 4.65.

In data set [1], `O=C(/C=C/c1ccc(CN(CCc2c[nH]c3ccccc23)CC(F)(F)F)cc1)NO` gave a pKa of 3.2.

With `CCCN(CCc1c[nH]c2ccccc12)Cc1ccc(/C=C/C(=O)NO)cc1`, in [1], the pKa amounted to 7.9.

On to `Cc1[nH]c2ccccc2c1CCN(CCC(F)F)Cc1ccc(/C=C/C(=O)NO)cc1`, for which the pKa in [1] was 5.8.

On to `O=C(/C=C/c1ccc(CN(CCc2c[nH]c3ccccc23)CCC(F)(F)F)cc1)NO`, for which the pKa in data set [1] is 4.75.

As for `CC(C)N(CCc1c(C(C)(C)O)[nH]c2ccccc12)Cc1ccc(/C=C/C(=O)NO)cc1`, the half-life in data set [2] is 1.3 h; in data set [11] it was 1 h. Also, in data set [3], the bioavailability is 4%. In addition, the Cmax turned out to be 204 nM in [4] and 56 nM in data set [5]. Further, the figures for the Vd in [6] and in data set [14] were 5.9 L/kg and 7 L/kg, respectively. The remaining at 3 h in data set [7] was determined as 54%. Further, the clearance in data set [8] was determined as 176 mL/min/kg; in data set [16], 66 mL/min/kg. The AUC in the data set on Rattus norvegicus [9] was 1.307 µM·h; in [12] it was 0.0653 µM·h; in data set [13] it was 0.463 µM·h; with Rattus norvegicus [15] it was 0.336 µM·h. The compound further returned a F in the data set with Rattus norvegicus [10] of 5%.

In the case of `CC(C)(C)c1[nH]c2ncccc2c1CCNCc1ccc(/C=C/C(=O)NO)cc1`, the bioavailability in [3] was determined as 4%. This compound had a Cmax in data set [5] of 849 nM. The Vd in data set [6] was 4.5 L/kg. For the same compound, the clearance in [8] stood at 95 mL/min/kg. The compound further showed a half-life in data set [11] of 3.3 h. In addition, the AUC in data set [12] came to 0.474 µM·h; in data set [13] it was 2.44 µM·h.

Take `Cc1nn2ccccc2c1CCNCc1ccc(/C=C/C(=O)NO)cc1`: the Vd in data set [17] is 1.99 L/kg; in data set [6], 1.46 L/kg. Besides, the AUC in data set [18] worked out at 2.56 µM·h; in data set [12], 0.362 µM·h; in data set [13], 5.1 µM·h. The compound also yielded a bioavailability in [3] of 2%. The Cmax in [4] was found to be 61 nM; in [5] it was 202 nM. In data set [19], this compound registered a solubility greater than 1000 µg/mL. In addition, the half-life is 0.915 h in data set [20] and 1.44 h in [11]. Moreover, the clearance in data set [8] turned out to be 46.4 mL/min/kg; in [21] it was 36.5 mL/min/kg.

For `O=C(/C=C/c1ccc(CNCCc2c[nH]c3ccccc23)cc1)NO`, in data set [1], the pKa was 7.65.

The compound `O=C(/C=C/c1ccc(CN(CCO)CCc2c[nH]c3ccccc23)cc1)NO` [DACINOSTAT] yielded a pKa in data set [1] of 7.5.

As to `O=C(CCCCCCC(=O)Nc1ccccc1)NO` [VORINOSTAT], the concentration in the data set with Homo sapiens was 1580 nM; in the data set with Canis familiaris, 960 nM.
